Rpn11 block: Rpn11 (human) deubiquitinase inhibition; 360,000 compounds, 0.59% hits; human 26S proteasome, Ub4-pepOG fluorescence polarization; 20S core pre-blocked with epoxomicin; inhibition, % at 20 µM;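 active = inhibition at 20 µM, scaled to each plate's controls, above about 33%, limit read from the data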
Neddyl block: inhibitors of human cullin neddylation; P61081+Q13564; TR-FRET cullin neddylation, biochemical; inhibition, % at 25 µM; 360,000 compounds, 0.58% hits; in the data active = inhibition above about 36%
Target sequence (P61081 whole entry, looked up): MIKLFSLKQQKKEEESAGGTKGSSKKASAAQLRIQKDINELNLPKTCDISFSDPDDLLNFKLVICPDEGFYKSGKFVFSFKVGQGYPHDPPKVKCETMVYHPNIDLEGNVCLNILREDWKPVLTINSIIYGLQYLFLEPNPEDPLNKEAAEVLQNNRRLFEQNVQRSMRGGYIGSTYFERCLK
Target sequence (Q13564 whole entry, looked up): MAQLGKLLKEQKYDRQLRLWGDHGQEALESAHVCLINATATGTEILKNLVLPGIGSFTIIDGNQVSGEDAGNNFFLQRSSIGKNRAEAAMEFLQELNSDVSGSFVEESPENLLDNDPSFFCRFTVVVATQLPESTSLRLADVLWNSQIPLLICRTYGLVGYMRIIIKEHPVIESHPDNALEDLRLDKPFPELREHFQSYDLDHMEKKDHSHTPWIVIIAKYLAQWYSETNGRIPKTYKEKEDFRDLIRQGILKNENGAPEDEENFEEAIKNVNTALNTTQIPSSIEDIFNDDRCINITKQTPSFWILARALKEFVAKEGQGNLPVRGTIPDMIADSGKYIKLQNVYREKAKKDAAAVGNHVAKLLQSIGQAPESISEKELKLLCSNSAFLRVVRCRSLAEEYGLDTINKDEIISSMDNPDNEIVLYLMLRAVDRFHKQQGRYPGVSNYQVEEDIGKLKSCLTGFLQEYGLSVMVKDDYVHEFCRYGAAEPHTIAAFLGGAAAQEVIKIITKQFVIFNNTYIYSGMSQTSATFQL
HNF4A DNA FP: change in binding of human HNF4 alpha to DNA; activity change, % at 10 µM; HNF4a-FITC DNA binding, fluorescence polarization, 1 h; AID 1224865; 360,000 compounds, 0.3% hits; P41235; in the data active = activity change above about 30%, passing the limit was not always enough
TPT1 inhibitor: inhibitors of Candida albicans tRNA 2'-phosphotransferase TPT1. inhibition, % at 5 µM. recombinant caTPT1, FP RNA substrate dephosphorylation. 300,000 compounds, 0.81% hits. AID 1962;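 active = inhibition above the mean of all tested compounds plus 3 SD, set per screening campaign, cut at about 24% in these data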;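 also: plate controls were DMSO alone for no effect and ferristatin control at 100 nM for full effect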
Rin1-Abl PPI inh: blocks binding of human Rin1 to Abl | TR-FRET Rin1/Abl binding, biochemical | inhibition, % at 7.35 µM | 360,000 compounds, 0.4% hits | AID 588664; in the data active = inhibition above about 5%, passing the limit was not always enough
CSN inh: inhibitors of human CSN-mediated cullin deneddylation. Purified CSN, SCF-Nedd8-OG deneddylation, fluorescence polarization. inhibition, % at 12.5 µM. 360,000 compounds, 0.38% hits. AID 651999;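 active = pattern-corrected inhibition above about 35%, with an unprinted fluorescence ratio check between 0.5 and 1.5, limit read from the data, passing the limit was not always enough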;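 also: 0% = enzyme with substrate and 100% = substrate without enzyme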
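Detection – fluorescence polarization · System – HEK293T-derived human Csn5 enzyme · Controls – substrate-only high control, full reaction low control · Timing – 90 min, room temperature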
* marks the source's active call; other numbers are inactive results; ! = a repeat was not active. The list is not random: actives were taken first. Their share in the collection is about 2.4%.

`COc1ccc(OC)c(-c2oc3ccccc3c(=O)c2O)c1` gave Rpn11 block -4, Neddyl block 28, HNF4A DNA FP 2, TPT1 inhibitor 0, Rin1-Abl PPI inh -4 and CSN inh 4.
Screening COc1ccc(Cc2nc3ccc(C(=O)NCCc4ncccc4C)cc3o2)cc1OC returned Rpn11 block 2, Neddyl block -12, HNF4A DNA FP 0, Rin1-Abl PPI inh -3 and CSN inh -4.
Screening CCCCCCNc1ccc(C(=O)OCC)cc1 returned Rpn11 block 13, Neddyl block 8, HNF4A DNA FP -4, Rin1-Abl PPI inh 0 and CSN inh 124*.
N#Cc1c(N2CCCC2)nc(N)c2c(N)nc(N3CCCC3)cc12 was read as Rpn11 block -2, Neddyl block 37, HNF4A DNA FP 36, TPT1 inhibitor 0, Rin1-Abl PPI inh -10 and CSN inh 55*.
`Cc1c(C(=O)N/N=C/c2ccc(-c3ccccc3[N+](=O)[O-])o2)sc(N)c1C#N` gave Rpn11 block -11, Neddyl block -5, HNF4A DNA FP -3, TPT1 inhibitor 7, Rin1-Abl PPI inh -3 and CSN inh -4.
`CS(=O)(=O)c1ccccc1C(=O)N(CCC1=CCCCC1)c1c(N)n(Cc2ccccc2)c(=O)[nH]c1=O` gave Rpn11 block 4, Neddyl block 4, HNF4A DNA FP -1, TPT1 inhibitor 3, Rin1-Abl PPI inh 6 and CSN inh 0.
`Oc1c(C=C2N=c3ccccc3=N2)sc(=S)n1-c1ccc(F)cc1` gave Rpn11 block 25, Neddyl block -11, HNF4A DNA FP 39*!, TPT1 inhibitor 19, Rin1-Abl PPI inh -2 and CSN inh -5.
Screening Cc1ccc(C(=O)O)cc1N=Cc1cc(Br)cc(Br)c1O returned Rpn11 block 10, Neddyl block 41*, HNF4A DNA FP 2, TPT1 inhibitor -3, Rin1-Abl PPI inh 0 and CSN inh -8.
Screening CCc1c(C2(O)CCCCC2)[nH]c2cnccc12 returned Rpn11 block 1, HNF4A DNA FP -2, Rin1-Abl PPI inh 1 and CSN inh -6.
Screening CNC(=S)NNC(=O)CNc1ccc(C)c(Cl)c1 returned Rpn11 block -13, Neddyl block 0, HNF4A DNA FP 53*, TPT1 inhibitor -3, Rin1-Abl PPI inh -3 and CSN inh -3.
For O=C(NC1CC1)C1=C[C@@H](c2csc3ccccc23)C[C@@H](OCc2ccc(CO)cc2)O1 the results were Rpn11 block -6, Neddyl block 2, HNF4A DNA FP -1, TPT1 inhibitor -4, Rin1-Abl PPI inh 7 and CSN inh -2.
Screening Nc1ncnc2c1ncn2[C@@H]1O[C@H](CNCc2cccc(C#Cc3ccccc3)c2)[C@@H](O)[C@H]1O returned Rpn11 block 8, Neddyl block 52*, HNF4A DNA FP 4, Rin1-Abl PPI inh 2 and CSN inh 3.
For Cc1ccccc1C(=O)N1CCN(c2ccc(N3CCOCC3)nn2)CC1 the results were Rpn11 block 1, Neddyl block 60*, HNF4A DNA FP 5, TPT1 inhibitor -1, Rin1-Abl PPI inh -1 and CSN inh 9.
CN1CCN(C(=O)CCN2C(=O)/C(=C\c3ccc(F)cc3)SC2=S)CC1 was read as Rpn11 block 5, Neddyl block -32, HNF4A DNA FP 5, Rin1-Abl PPI inh 0 and CSN inh 3.
For CC(=O)c1sc2nc(-c3ccco3)ccc2c1N the results were Rpn11 block -5, Neddyl block 82*, HNF4A DNA FP -22, TPT1 inhibitor 1, Rin1-Abl PPI inh 0 and CSN inh 37.
c1ccc(CC[C@@H]2CC[C@@H](CCc3ccccc3)N2)cc1 was read as Rpn11 block 1, Neddyl block -8, HNF4A DNA FP 7, Rin1-Abl PPI inh 1 and CSN inh 43*.

Screening results deposited in PubChem by several laboratories.
